This passage reports Ki and inhibition results from ChEMBL document CHEMBL1127304, “The discovery of novel, structurally diverse protein kinase C agonists through computer 3D-database pharmacophore search. Molecular modeling studies” (J Med Chem, 1994).

For test [1], the target named is T1, Protein kinase C alpha type (Homo sapiens, UniProt P17252). Put plainly: (§1) Binding affinity with protein kinase C (PK-C) alpha bound to labeled [20-3H]-PDBU at a conc of 30 ug/mL.
Test [2] addresses T1, Protein kinase C alpha type. Described as §1. Summed up: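 Competitive displacement of [20-³H]phorbol 12,13-dibutyrate bound to PK-C α, with each ligand at a single concentration of 30 μg/mL in media. The read-out is percent inhibition of bound [³H]PDBU.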
This is another data set of the same source.

On to `O=C(OCC(O)C(OC(=O)c1ccccc1)C(CO)OC(=O)c1ccccc1)c1ccccc1` (stereo unspecified), for which the affinity in test [1], expressed as Ki, was 12.9 µM. On the same count and under the same terms, the figure for `CC(=O)OC[C@@]1(C)C(OC(C)=O)CC[C@]2(C)[C@H](CC(OC(C)=O)C3=CCOC3=O)[C@](C)(CO)CC[C@H]21` (stereo partly specified) is 37.7 µM. Regarding `CC(=O)O[C@@H]1CC2C(C)(C)C(=O)C=CC2(C)C2CCC3(C)C(=CCC3C(CO)CCC(O)C(=O)C(C)(C)O)C21` (stereo partly specified), the inhibition – broadly, the drop in the measured response relative to a control, in per cent – in test [2] came to 27%. Still for that read-out and setting: the figure for `COc1cccc2c1C(=O)c1c(O)c3c(c(O)c1C2=O)C[C@@](O)(/C(CO)=N/NC(=O)c1ccc(Cl)c(Cl)c1)C[C@@H]3OC1CC(N)C(O)C(C)O1` (stereo partly specified) is 30%.

Consider `C[C@]12C/C(=C/N(CCO)CCO)C(=O)C[C@@H]1CC[C@@H]1[C@@H]2CC[C@]2(C)[C@@H](O)CC[C@@H]12`, for which the Ki (in general, the equilibrium dissociation constant of an inhibitor or competing ligand from its target) in test [1] is 16.1 µM.

Take `O=C1c2cccc(O)c2C(=O)c2c(OCCN(CCO)Cc3ccccc3)cccc21`: the inhibition in test [2] came to 25%.

Molecule `O=C1c2c(NCCCNCCO)cccc2C(=O)c2c(NCCCNCCO)ccc(O)c21` registered an inhibition in test [2] of 30%. As to `O=C1c2ccccc2C(=O)c2c(Nc3cccc(S(=O)(=O)N(CCO)CCO)c3)ccc(O)c21`, in test [1], the affinity corresponds to a Ki of 26.6 µM. The same measure, in the same setting: the figure for `O=C1c2ccccc2C(=O)c2c(Nc3ccc(S(=O)(=O)N(CCO)CCO)cc3)ccc(O)c21` is 7.8 µM.

The molecule `CC(=O)C(C(=O)CCSCCO)C(SCCO)c1ccc(Cl)c(Cl)c1` (stereo unspecified) showed an inhibition in test [2] of 30%. Same read-out and setting: the result for `O=C1c2cccc(O)c2C(=O)c2c(OCCN(CCO)Cc3ccccc3)ccc(O)c21` reads 34%.
